The test system of one test is Staphylococcus aureus. Description: Compound was evaluated for antibacterial activity against Staphylococcus aureus. It counts as functional. The procedure, abridged:
(§1)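 Broth microdilution MIC against E. coli ATCC 25922, P. aeruginosa ATCC 27853, S. aureus ATCC 25723. Cultures grown to midlog phase in nutrient broth, standardized to 0.5 McFarland, diluted to 5 × 10^4 cells per well. Equal volume of peptide added, 1:2 serial dilutions giving 256-2 µg/mL in medium. MIC is the lowest concentration with no turbidity […]. Median of three to seven tests.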

For a further test, the species on record is Mus musculus. Description: (§2) Compound was tested for sublethal concentrations in 3T3 mouse fibroblast lysis. In kind it is functional. The procedure, abridged: (§3)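 Mouse 3T3 fibroblast monolayers, 1 day old (about 1 × 10^4 cells/well), in MEM. Peptide applied as 2-fold serial dilutions in MEM, 30 min at 37 °C alongside untreated controls. Cells then stained with 0.2% trypan blue and viewed by light microscopy. Sublethal dose is the highest dilution in which only 1-10 adherent cells stay unstained.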

The subject of another test is Pseudomonas aeruginosa. Description: Compound was evaluated for antibacterial activity against Pseudomonas aeruginosa. It counts as functional. The procedure, abridged: as §1
Another test has as its system Escherichia coli. As to the kind of experiment: Compound was evaluated for antibacterial activity against Escherichia coli. In kind it is functional. A digest of the protocol: as §1
For another test, the species on record is Homo sapiens. As to the kind of experiment: Compound was measured for sublethal concentrations (uM) in Human erythrocytes. It counts as functional. The procedure, abridged: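 Human erythrocytes (1 × 10^5 per well) incubated at 37 °C for 30 min with peptide. Peptide was dissolved in serum-free MEM and diluted 2-fold serially. Sublethal concentration is the highest dilution […]. A "greater than" entry means slight hemolysis at the highest concentration tested.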

The test system of a further test is NIH3T3. The test is described as §2. In kind it is functional, cell-based. The procedure, abridged:
as §3

Converted amounts (≈) assume the structure as drawn.

For orientation: MIC means the smallest concentration in the dilution series that meets the test's criterion for growth inhibition. High values mean a need for much substance, low ones inhibition by little substance. As to `CC(C)C[C@H](NC(=O)[C@H](CCCCN)NC(=O)[C@H](CCCCN)NC(=O)[C@H](C)NC(=O)[C@H](CC(C)C)NC(=O)[C@H](CCCCN)NC(=O)[C@H](C)NC(=O)[C@H](CC(C)C)NC(=O)[C@H](CCCCN)NC(=O)[C@H](CCCCN)NC(=O)[C@H](C)NC(=O)[C@H](CC(C)C)NC(=O)[C@H](CCCCN)NC(=O)[C@H](C)NC(=O)[C@H](CC(C)C)NC(=O)[C@H](CCCCN)NC(=O)[C@H](CCCCN)NC(=O)[C@H](C)NC(=O)[C@H](CC(C)C)NC(=O)[C@@H](N)CCCCN)C(=O)N[C@@H](C)C(=O)O`, the minimum inhibitory concentration (MIC) against Staphylococcus aureus, against Pseudomonas aeruginosa and against Escherichia coli was 4 µM (≈ 9.11 µg/mL) each time. Further, the Concentration in the test filed under Mus musculus was 11 µM; in the test filed under Homo sapiens, > 250 µM.
For the molecule `CC(C)C[C@H](NC(=O)[C@H](C)NC(=O)[C@H](CCCCN)NC(=O)[C@H](CC(C)C)NC(=O)[C@H](C)NC(=O)[C@H](CCCCN)NC(=O)[C@H](CCCCN)NC(=O)[C@H](CC(C)C)NC(=O)[C@H](C)NC(=O)[C@H](CCCCN)NC(=O)[C@H](CC(C)C)NC(=O)[C@H](C)NC(=O)[C@H](CCCCN)NC(=O)[C@H](CCCCN)NC(=O)[C@H](CC(C)C)NC(=O)[C@H](C)NC(=O)[C@H](CCCCN)NC(=O)[C@H](CC(C)C)NC(=O)[C@H](C)NC(=O)[C@@H](N)CCCCN)C(=O)N[C@@H](CCCCN)C(=O)O`, the results for the MIC with Staphylococcus aureus, in the test on Pseudomonas aeruginosa and with Escherichia coli were 8 µM (≈ 18.2 µg/mL), 4 µM (≈ 9.11 µg/mL) and 4 µM (≈ 9.11 µg/mL), respectively. Moreover, the Concentration in the test on NIH3T3 came out at 11 µM.
On to `CC(C)C[C@H](NC(=O)[C@H](CCCCN)NC(=O)[C@H](C)NC(=O)[C@H](CC(C)C)NC(=O)[C@H](CCCCN)NC(=O)[C@H](CCCCN)NC(=O)[C@H](C)NC(=O)[C@H](CC(C)C)NC(=O)[C@H](CCCCN)NC(=O)[C@H](C)NC(=O)[C@H](CC(C)C)NC(=O)[C@H](CCCCN)NC(=O)[C@H](CCCCN)NC(=O)[C@H](C)NC(=O)[C@H](CC(C)C)NC(=O)[C@H](CCCCN)NC(=O)[C@H](C)NC(=O)[C@H](CC(C)C)NC(=O)[C@@H](N)CCCCN)C(=O)N[C@@H](C)C(=O)N[C@@H](CCCCN)C(=O)O`, for which the MIC against Staphylococcus aureus, against Pseudomonas aeruginosa and against Escherichia coli was 4 µM (≈ 9.11 µg/mL) each time. Also, the Concentration in the test listed under Mus musculus is 9 µM; in the test listed under Homo sapiens it was > 520 µM.
On to `CC(C)C[C@H](NC(=O)[C@H](CCCCN)NC(=O)[C@H](C)NC(=O)[C@H](CC(C)C)NC(=O)[C@H](CCCCN)NC(=O)[C@H](CCCCN)NC(=O)[C@H](C)NC(=O)[C@H](CC(C)C)NC(=O)[C@H](CCCCN)NC(=O)[C@H](C)NC(=O)[C@H](CC(C)C)NC(=O)[C@@H](N)CCCCN)C(=O)N[C@@H](C)C(=O)N[C@@H](CCCCN)C(=O)O`, for which the minimal inhibitory concentration (MIC) with Staphylococcus aureus, in the test with Pseudomonas aeruginosa and with Escherichia coli was 6 µM (≈ 9.14 µg/mL) throughout. In addition, the Concentration in the test listed under Mus musculus is > 517 µM; in the test listed under Homo sapiens it was > 750 µM.
Regarding `CC[C@H](C)[C@H](NC(=O)CN)C(=O)NCC(=O)N[C@@H](C)C(=O)N[C@H](C(=O)N[C@@H](CC(C)C)C(=O)N[C@@H](CCCCN)C(=O)N[C@H](C(=O)N[C@@H](CC(C)C)C(=O)N[C@H](C(=O)N[C@H](C(=O)NCC(=O)N[C@@H](CC(C)C)C(=O)N1CCC[C@H]1C(=O)N[C@@H](C)C(=O)N[C@@H](CC(C)C)C(=O)N[C@H](C(=O)N[C@@H](CO)C(=O)N[C@@H](Cc1c[nH]c2ccccc12)C(=O)N[C@H](C(=O)N[C@@H](CCCCN)C(=O)N[C@@H](CCCNC(=N)N)C(=O)N[C@@H](CCCCN)C(=O)N[C@@H](CCCNC(=N)N)C(=O)N[C@@H](CCC(N)=O)C(=O)N[C@@H](CCC(N)=O)C(N)=O)[C@@H](C)CC)[C@@H](C)CC)[C@@H](C)O)[C@@H](C)O)C(C)C)C(C)C`, the Concentration in the test listed under Mus musculus and in the test filed under Homo sapiens was 1 µM in each case.
As to H-GIGKFLHSAKKFGKAFVGEIMNS-NH2, the results for the MIC against Staphylococcus aureus, against Pseudomonas aeruginosa and in the test with Escherichia coli were 19 µM, 5 µM and 10 µM, respectively. Moreover, the Concentration in the test filed under Mus musculus was 60 µM; in the test filed under Homo sapiens, > 460 µM.
As to H-KAAKKAAKAAKKAA-OH, the results for the minimal inhibitory concentration (MIC) against Staphylococcus aureus and in the test on Escherichia coli were > 256 µM and 47 µM, respectively. In addition, the Concentration in the test filed under Mus musculus was > 525 µM; in the test filed under Homo sapiens, > 670 µM.
The like results for H-KAAKKAAKAAKKAAKAAKKAA-OH were, in that order, 8 µM, 8 µM, > 440 µM and > 1630 µM.
As for H-KLAKKLA-OH, the MIC against Staphylococcus aureus, against Pseudomonas aeruginosa and against Escherichia coli was > 100 µM each time.
For H-KLAKKLAKLAKKLA-OH, the MIC in the test on Staphylococcus aureus worked out at 6 µM; against Pseudomonas aeruginosa, 3 µM; in the test on Escherichia coli, 6 µM. For the same molecule, the Concentration in the test listed under Mus musculus is > 272 µM; in the test listed under Homo sapiens, > 750 µM.
As to H-KLAKLAK-OH, the MIC against Staphylococcus aureus, against Pseudomonas aeruginosa and with Escherichia coli was > 95 µM throughout.
As to H-KLGKKLGKLGKKLG-OH, the MIC in the test with Staphylococcus aureus and in the test with Escherichia coli was 22 µM in each case. For the same molecule, in the test filed under Homo sapiens, the Concentration was > 780 µM.
Consider H-KLGKKLGKLGKKLGKLGKKLG-OH, for which the minimum inhibitory concentration (MIC) with Staphylococcus aureus, in the test on Pseudomonas aeruginosa and against Escherichia coli was 4 µM each time. Also, the Concentration is > 393 µM in the test listed under Mus musculus and > 570 µM in the test listed under Homo sapiens.

Source of the values: ChEMBL document CHEMBL1129261, “De novo antimicrobial peptides with low mammalian cell toxicity” (1996).
